Source: ChEMBL document CHEMBL4689842, “EUbOPEN Chemogenomics Library wave 1” (2021)

System: U2OS
Assay: Multiplex assay against U2OS
Assay type: toxicity, cell-based
Settings: human
Method in brief: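 Four dyes were applied at seeding to live cells: Hoechst33342, BioTracker Green Microtubule Cytoskeleton Dye, MitoTracker Red and Annexin V Alexa Fluor 680. Imaging after compound addition used a CQ1 microscope at 37°C and 5% CO2. CellPathfinder machine-learning gating then sorted cells into Hoechst high-intensity objects or normal cells, normal cells into healthy, pyknosed or fragmented nuclei, and pyknosed cells into mitotic or apoptotic, with tubulin, mitochondrial-mass and membrane-permeability phenotypes given as per cents of healthy-nucleus cells.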

[1] = 12 h, 1 µM, compound concentration 1 uM, replicate 1
[2] = 12 h, 1 µM, compound concentration 1 uM, replicate 2
[3] = 12 h, 10 µM, compound concentration 10 uM, replicate 1
[4] = 12 h, 10 µM, compound concentration 10 uM, replicate 2
[5] = 24 h, 1 µM, compound concentration 1 uM, replicate 1
[6] = 24 h, 1 µM, compound concentration 1 uM, replicate 2
[7] = 24 h, 10 µM, compound concentration 10 uM, replicate 1
[8] = 24 h, 10 µM, compound concentration 10 uM, replicate 2
[9] = 48 h, 1 µM, compound concentration 1 uM, replicate 1
[10] = 48 h, 1 µM, compound concentration 1 uM, replicate 2
[11] = 48 h, 10 µM, compound concentration 10 uM, replicate 1
[12] = 48 h, 10 µM, compound concentration 10 uM, replicate 2

## CC(C)c1cc(Nc2nc(N3CCC[C@H](N)C3)ncc2C(N)=O)cc(C(C)C)n1
[1]
  Population Apoptotic (%): 51%
  Population Fragmented Nuclei (%): 8%
  Population Healthy Nuclei (%): 67%
  Population Hoechst High Intensity Objects (%): 5%
  Population Membrane Permeable-Phenotype (%): 22%
  Population Mitochondria Different-Phenotype (%): 89%
  Population Mitotic Cells (%): 48%
  Population Normal (%): 94%
  Population Pyknosed Nuclei (%): 23%
  Population Tubulin-Different-Phenotype (%): 100%
  Total Cell Count: 201
[2]
  Population Apoptotic (%): 44%
  Population Fragmented Nuclei (%): 12%
  Population Healthy Nuclei (%): 75%
  Population Hoechst High Intensity Objects (%): 9%
  Population Membrane Permeable-Phenotype (%): 16%
  Population Mitochondria Different-Phenotype (%): 92%
  Population Mitotic Cells (%): 55%
  Population Normal (%): 90%
  Population Pyknosed Nuclei (%): 12%
  Population Tubulin-Different-Phenotype (%): 96%
  Total Cell Count: 82
[3]
  Population Apoptotic (%): 64%
  Population Fragmented Nuclei (%): 23%
  Population Healthy Nuclei (%): 39%
  Population Hoechst High Intensity Objects (%): 4%
  Population Membrane Permeable-Phenotype (%): 88%
  Population Mitochondria Different-Phenotype (%): 98%
  Population Mitotic Cells (%): 35%
  Population Normal (%): 95%
  Population Pyknosed Nuclei (%): 37%
  Total Cell Count: 161
[4]
  Population Apoptotic (%): 65%
  Population Fragmented Nuclei (%): 19%
  Population Healthy Nuclei (%): 31%
  Population Hoechst High Intensity Objects (%): 14%
  Population Membrane Permeable-Phenotype (%): 100%
  Population Mitochondria Different-Phenotype (%): 93%
  Population Mitotic Cells (%): 34%
  Population Normal (%): 85%
  Population Pyknosed Nuclei (%): 48%
  Population Tubulin-Different-Phenotype (%): 100%
  Total Cell Count: 55
[5]
  Population Apoptotic (%): 57%
  Population Fragmented Nuclei (%): 9%
  Population Healthy Nuclei (%): 61%
  Population Hoechst High Intensity Objects (%): 6%
  Population Membrane Permeable-Phenotype (%): 22%
  Population Mitochondria Different-Phenotype (%): 90%
  Population Mitotic Cells (%): 42%
  Population Normal (%): 93%
  Population Pyknosed Nuclei (%): 29%
  Population Tubulin-Different-Phenotype (%): 98%
  Total Cell Count: 206
[6]
  Population Apoptotic (%): 26%
  Population Fragmented Nuclei (%): 10%
  Population Healthy Nuclei (%): 68%
  Population Hoechst High Intensity Objects (%): 5%
  Population Membrane Permeable-Phenotype (%): 30%
  Population Mitochondria Different-Phenotype (%): 96%
  Population Mitotic Cells (%): 73%
  Population Normal (%): 94%
  Population Pyknosed Nuclei (%): 20%
  Population Tubulin-Different-Phenotype (%): 94%
  Total Cell Count: 77
[7]
  Population Apoptotic (%): 74%
  Population Fragmented Nuclei (%): 32%
  Population Hoechst High Intensity Objects (%): 9%
  Population Membrane Permeable-Phenotype (%): 97%
  Population Mitochondria Different-Phenotype (%): 100%
  Population Mitotic Cells (%): 25%
  Population Normal (%): 90%
  Population Pyknosed Nuclei (%): 44%
  Population Tubulin-Different-Phenotype (%): 97%
  Total Cell Count: 167
[8]
  Population Apoptotic (%): 84%
  Population Fragmented Nuclei (%): 23%
  Population Healthy Nuclei (%): 23%
  Population Hoechst High Intensity Objects (%): 17%
  Population Membrane Permeable-Phenotype (%): 100%
  Population Mitochondria Different-Phenotype (%): 90%
  Population Mitotic Cells (%): 16%
  Population Normal (%): 82%
  Population Pyknosed Nuclei (%): 53%
  Population Tubulin-Different-Phenotype (%): 100%
  Total Cell Count: 57
[9]
  Population Apoptotic (%): 54%
  Population Fragmented Nuclei (%): 17%
  Population Healthy Nuclei (%): 45%
  Population Hoechst High Intensity Objects (%): 7%
  Population Membrane Permeable-Phenotype (%): 26%
  Population Mitochondria Different-Phenotype (%): 83%
  Population Mitotic Cells (%): 45%
  Population Normal (%): 92%
  Population Pyknosed Nuclei (%): 37%
  Population Tubulin-Different-Phenotype (%): 94%
  Total Cell Count: 249
[10]
  Population Apoptotic (%): 52%
  Population Fragmented Nuclei (%): 14%
  Population Healthy Nuclei (%): 60%
  Population Hoechst High Intensity Objects (%): 3%
  Population Membrane Permeable-Phenotype (%): 46%
  Population Mitochondria Different-Phenotype (%): 88%
  Population Mitotic Cells (%): 47%
  Population Normal (%): 96%
  Population Pyknosed Nuclei (%): 25%
  Population Tubulin-Different-Phenotype (%): 96%
  Total Cell Count: 86
[11]
  Population Apoptotic (%): 89%
  Population Fragmented Nuclei (%): 36%
  Population Healthy Nuclei (%): 5%
  Population Hoechst High Intensity Objects (%): 15%
  Population Membrane Permeable-Phenotype (%): 100%
  Population Mitochondria Different-Phenotype (%): 100%
  Population Mitotic Cells (%): 10%
  Population Normal (%): 84%
  Population Pyknosed Nuclei (%): 58%
  Population Tubulin-Different-Phenotype (%): 100%
  Total Cell Count: 155
[12]
  Population Apoptotic (%): 95%
  Population Fragmented Nuclei (%): 34%
  Population Healthy Nuclei (%): 9%
  Population Hoechst High Intensity Objects (%): 26%
  Population Mitotic Cells (%): 4%
  Population Normal (%): 73%
  Population Pyknosed Nuclei (%): 56%
  Total Cell Count: 56
